Results: ChEMBL document CHEMBL1147378, “Further lupane lactones from Kokoona ochracea” (1993)
Converted amounts (≈) assume the structure as drawn.

How the values were obtained:
[1] = Cytotoxicity against human BC1 cells after 72 hrs; format: functional; details: BC1, 72 h, read-out: ED50 (the source's name)
Method in brief: (§1)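 Cells in media with penicillin, streptomycin, fungizone and NaHCO3, pH 7.1–7.2. Compounds dissolved in DMSO (0.5% v/v final) and tested in triplicate at four concentrations (0.16–20 μg/ml). Incubation 72 h at 37° under 5% CO2. Cells fixed in cold 50% TCA and stained with sulforhodamine B. Bound dye solubilized in 10 mM Tris base, OD read at 515 nm. ED50 taken from averaged % of DMSO-only controls.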

HT-1080 = assay: Cytotoxicity against human HT1080 cells after 48 hrs; format: functional; details: HT-1080, 48 h, read-out: ED50 (the source's name)
Method in brief: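 HT-1080 cells exposed in triplicate to four concentrations (0.16–20 μg/ml) of compound from DMSO stock (0.5% v/v final). Incubation 48 h at 37° under 5% CO2. Read-out by cold 50% TCA fixation, sulforhodamine B staining and Tris-solubilized OD at 515 nm. ED50 derived from averaged % of DMSO-only controls.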

Lu1 = assay: Cytotoxicity against human Lu1 cells after 72 hrs; format: functional; details: Lu1, 72 h, read-out: ED50 (the source's name); method in brief: as §1
SK-MEL-2 = assay: Cytotoxicity against human SK-MEL-2 cells after 72 hrs; format: functional; details: SK-MEL-2, 72 h, read-out: ED50 (the source's name)
Method in brief: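 MEL-2 cells kept in a closed container. Treated in triplicate at four concentrations (0.16–20 μg/ml), DMSO 0.5% v/v final. Incubation 72 h at 37° without CO2. Cells fixed with cold 50% TCA, stained with sulforhodamine B, dye solubilized in 10 mM Tris, OD 515 nm. ED50 derived from averaged % of DMSO-only controls.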

Col2 = assay: Cytotoxicity against human Col2 cells after 72 hrs; format: functional; details: Col2, 72 h, read-out: ED50 (the source's name); method in brief: as §1
KB = assay: Cytotoxicity against human KB cells after 72 hrs; format: functional; details: read-out: ED50 (the source's name); method in brief: as §1
[2] = Cytotoxicity against human multidrug-resistant KBV1 cells in presence of vinblastine after 72 hrs; format: functional; details: KB-V1, 72 h, read-out: ED50 (the source's name)
[3] = Cytotoxicity against human multidrug-resistant KBV1 cells in absence of vinblastine after 72 hrs; format: functional; details: KB-V1, 72 h, read-out: ED50 (the source's name); method in brief: as §1
P388 = assay: Cytotoxicity against mouse P388 cells after 48 hrs; format: functional; details: P388, 48 h, read-out: ED50 (the source's name)
Method in brief: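 Murine P-388 cells grown in medium without fungizone. Treated in triplicate at four concentrations (0.16–20 μg/ml), DMSO 0.5% v/v final. Incubation 48 h at 37° under 5% CO2. Fixed with 20% TCA, stained with sulforhodamine B, Tris-solubilized OD read at 515 nm. ED50 derived from averaged % of DMSO-only controls.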

A-431 = assay: Cytotoxicity against human A431 cells after 72 hrs; format: functional; details: A-431, 72 h, read-out: ED50 (the source's name); method in brief: as §1
LNCaP = assay: Cytotoxicity against human LNCAP cells after 72 hrs; format: functional; details: read-out: ED50 (the source's name); method in brief: as §1
ZR-75-1 = assay: Cytotoxicity against human ZR-75-1 cells after 72 hrs; format: functional; details: ZR-75-1, 72 h, read-out: ED50 (the source's name); method in brief: as §1
[4] = Cytotoxicity against human U373 cells after 96 hrs; format: functional, U-373MG ATCC; details: U373 MG, read-out: ED50 (the source's name)
Method in brief: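 U373 cells grown in medium without fungizone. Treated in triplicate with four concentrations (0.16–20 μg/ml), DMSO 0.5% v/v final. Incubation 96 h at 37° under 5% CO2. Sulforhodamine B protein stain after cold 50% TCA fixation, OD 515 nm. ED50 derived from averaged % of DMSO-only controls.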

Row | SMILES | EC50 [1] | EC50 (HT-1080) | EC50 (Lu1) | EC50 (SK-MEL-2) | EC50 (Col2) | EC50 (KB) | EC50 [2] | EC50 [3] | EC50 (P388) | EC50 (A-431) | EC50 (LNCaP) | EC50 (ZR-75-1) | EC50 [4]
1 | CC(=O)OC[C@]1(O)C(=O)O[C@@H]2C[C@]3(C)CC[C@]4(C)[C@@H](CC[C@@H]5[C@@]6(C)CCC(=O)C(C)(C)[C@@H]6CC[C@]54C)[C@@H]3[C@@H]21 | > 20 µg/mL | > 20 µg/mL | > 20 µg/mL | 20 µg/mL (≈ 37.8 µM) | > 20 µg/mL | 16.7 µg/mL (≈ 31.6 µM) | 11.7 µg/mL | 14.6 µg/mL (≈ 27.6 µM) | 4.6 µg/mL (≈ 8.7 µM) | > 20 µg/mL | > 20 µg/mL | > 20 µg/mL | > 20 µg/mL
2 | C=C1C(=O)O[C@@H]2C[C@]3(CO)CC[C@]4(C)[C@@H](CC[C@@H]5[C@@]6(C)CCC(=O)C(C)(C)[C@@H]6CC[C@]54C)[C@@H]3[C@H]12 [OCHRACEOLIDE E] | > 20 µg/mL | 12.2 µg/mL (≈ 26 µM) | > 20 µg/mL | 11.9 µg/mL (≈ 25.4 µM) | > 20 µg/mL | > 20 µg/mL | > 20 µg/mL | > 20 µg/mL | > 5 µg/mL | > 20 µg/mL | > 20 µg/mL | 18.8 µg/mL (≈ 40.1 µM) | 8.6 µg/mL (≈ 18.3 µM)
3 | CC(=O)OC[C@]1(OC(C)=O)C(=O)O[C@@H]2C[C@]3(C)CC[C@]4(C)[C@@H](CC[C@@H]5[C@@]6(C)CCC(=O)C(C)(C)[C@@H]6CC[C@]54C)[C@@H]3[C@@H]21 | > 20 µg/mL | > 20 µg/mL | > 20 µg/mL | 6.2 µg/mL (≈ 10.9 µM) | > 20 µg/mL | 16.8 µg/mL (≈ 29.4 µM) | 6.7 µg/mL | 18.3 µg/mL (≈ 32.1 µM) | 4.8 µg/mL (≈ 8.41 µM) | > 20 µg/mL | > 20 µg/mL | 11.5 µg/mL (≈ 20.1 µM) | > 20 µg/mL
4 | CC1(C)C(=O)CC[C@]2(C)[C@H]3CC[C@H]4[C@@H]5[C@H]6[C@@H](C[C@]5(C)CC[C@@]4(C)[C@]3(C)CC[C@@H]12)OC(=O)[C@@]6(O)CO [OCHRACEOLIDE D] | > 20 µg/mL | 14.7 µg/mL (≈ 30.2 µM) | > 20 µg/mL | > 20 µg/mL | > 20 µg/mL | > 20 µg/mL | > 20 µg/mL | > 20 µg/mL | > 5 µg/mL | 9.5 µg/mL (≈ 19.5 µM) | 15.5 µg/mL (≈ 31.8 µM) | > 20 µg/mL | 3.9 µg/mL (≈ 8.01 µM)
